Data set [1] can be described thus: Inhibition of human RBC PP2A assessed as reduction in free phosphate ion release using Lys-Arg-pThr-Ile-Arg as substrate preincubated for 10 mins followed by substrate addition measured after 60 mins by malachite green method. In a few lines:
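Purified PP2A (0.6 mU/well) preincubated with inhibitor 10 min at 37 °C. Reaction started with 200 μM Lys-Arg-pThr-Ile-Arg in 50 mM Tris-HCl pH 7.0, 100 μM CaCl₂; 60 min at room temperature. Released phosphate read by malachite green at 650 nm after 10 min; enzyme-plus-buffer blanks. IC50 from dose–response; mean of three independent experiments in duplicate.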

A short description of data set [2]: Cytotoxicity against human A549 cells measured after 48 hrs by MTT assay. As to conditions: A549, 48 h. It counts as functional, cell-based. The method in brief: (§1)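 MTT growth assay; cells seeded at 5×10³/well in RPMI1640 with 10% heat-inactivated FBS, attached 4–6 h, then exposed to five concentrations (0.01–100 μM, compounds dissolved in saline) for 48 h at 37 °C, 5% CO₂. MTT added for 4 h, formazan dissolved in DMSO, absorbance read at 490 nm. IC50 taken from log plot of percent of control versus concentration; means ± SD of triplicate experiments.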
In general terms: Tetrazolium dyes change colour on reduction, which living cells bring about.

A short description of data set [3]: Cytotoxicity against human WI38 cells measured after 48 hrs by MTT assay. It counts as toxicity, cell-based, WI-38. In a few lines:
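MTT growth inhibition in WI-38 lung fibroblasts. Cells seeded at 5×10³/well in RPMI1640 with 10% heat-inactivated FBS, attached 4–6 h, then exposed 48 h at 37 °C, 5% CO₂ to five concentrations (0.01–100 μM, saline-dissolved). MTT 4 h, DMSO solubilisation, A490. IC50 from log plot of percent control vs concentration; triplicate, mean ± SD.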

Data set [4] can be described thus: Cytotoxicity against human HeLa cells measured after 48 hrs by MTT assay. Format: functional, cell-based. The method in brief: as §1
Data set [5] in a line: Cytotoxicity against human HepG2 cells measured after 48 hrs by MTT assay. Format: functional, cell-based. The following applies: HepG2, 48 h. The method in brief: as §1
Data set [6] is described as follows: Octanol-water partition coefficient, log P of the compound. It counts as physicochemical. In a few lines: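 Partition coefficient P = compound concentration in 1-octanol / compound concentration in water.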
The nature of data set [7]: Cytotoxicity against human HCT8 cells measured after 48 hrs by MTT assay. Format: functional, cell-based. The following applies: HCT-8, 48 h. The method in brief:
as §1

A further data set is filed under the species Homo sapiens. The data set is described as follows: Inhibition of human topoisomerase-2 catalytic activity assessed as reduction in pBR322 supercoiled DNA relaxation at 100 uM measured after 60 mins by ethidium bromide staining agarose gel electrophoresis. The method in brief:
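Kit-based relaxation assay: supercoiled pBR322 plasmid DNA (250 ng/μL) with topoisomerase II (4 units) in kit assay buffer, 20 μL final, 60 min at 37 °C. Reaction stopped with 10% SDS, proteinase K treated, chloroform/isoamyl alcohol (24:1) extracted. Products resolved on 1% agarose in TAE (pH 8.0), ethidium bromide stained. Test concentrations 50 and 100 μM.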

Activity calls are given as the source filed them. No cut-off for these calls is given here.

For orientation: IC50 means the concentration at which inhibition is half-maximal. On to `O=C1OC(=O)C2C3CCC(O3)C12` (configuration not stated) [DEMETHYL-CANTHARIDIN], for which the IC50 in data set [1] was found to be 0.48 µM; in data set [2], 12.2 µM. Moreover, in data set [3], half-maximal inhibition (IC50 at 48 h) was put at 26.7 µM.

What is called logP is a log measure of how a compound divides between an organic and an aqueous phase. Consider `COc1cc([C@@H]2c3cc4c(cc3[C@@H](NC(=O)[C@H](CCSC)N3C(=O)C5C6CCC(O6)C5C3=O)[C@H]3COC(=O)[C@H]23)OCO4)cc(OC)c1O` (some centres not stated), for which the half-inhibitory concentration (IC50) is 2.82 µM in data set [4]; 7.04 µM in data set [5]; 1.29 µM in data set [1]; 6.12 µM in data set [2]; 12.3 µM in data set [7]. Besides, the logP in data set [6] (read-out: logP) came to 0.93. In data set [3], the IC50 at 48 h came out at 30.4 µM.

In the case of `COc1cc([C@@H]2c3cc4c(cc3[C@@H](NC(=O)CN3C(=O)C5C6CCC(O6)C5C3=O)[C@H]3COC(=O)[C@H]23)OCO4)cc(OC)c1O` (some centres not stated), the IC50 in data set [4] amounted to 1.65 µM; in data set [5], 0.14 µM; in data set [1], 0.68 µM; in data set [2] it was 5.47 µM; in data set [7], 17.1 µM. Also, the logP in data set [6] (read-out: logP) was determined as 0.13. Further, the IC50 at 48 h in data set [3] amounted to 33.5 µM.

For the compound `COc1cc([C@@H]2c3cc4c(cc3[C@@H](O[C@@H]3O[C@@H]5CO[C@@H](C)O[C@H]5[C@H](O)[C@H]3O)[C@H]3COC(=O)[C@H]23)OCO4)cc(OC)c1O` [ETOPOSIDE], in the data set filed under Homo sapiens, the inhibition result is “Active”. Moreover, the IC50 was determined as 13.5 µM in data set [4], 5.21 µM in data set [5], 29.7 µM in data set [2] and 10 µM in data set [7]. For the same compound, the logP in data set [6] came to 2.74. Further, half-maximal inhibition in data set [3] (IC50 at 48 h) required 17.6 µM.

Regarding `COc1cc([C@@H]2c3cc4c(cc3[C@@H](NC(=O)[C@H](c3ccccc3)N3C(=O)C5C6CCC(O6)C5C3=O)[C@H]3COC(=O)[C@H]23)OCO4)cc(OC)c1O` (some centres not stated), the IC50 was 28.5 µM in data set [4]; 1.98 µM in data set [5]; over 100 µM in data set [1]; 7.03 µM in data set [2]; 15.3 µM in data set [7]. Moreover, the logP in data set [6] (read-out: logP) was 1.99. This compound also had a half-inhibitory concentration (IC50) at 48 h in data set [3] of 26.7 µM.

For `COc1cc([C@@H]2c3cc4c(cc3[C@@H](NC(=O)[C@H](Cc3cc5ccccc5[nH]3)N3C(=O)C5C6CCC(O6)C5C3=O)[C@H]3COC(=O)[C@H]23)OCO4)cc(OC)c1O` (some centres not stated), the IC50 in data set [4] worked out at 2.35 µM; in data set [5] it was 6.84 µM; in data set [1], 58.3 µM; in data set [2], 12 µM; in data set [7], 15.2 µM. In data set [6] (read-out: logP), the logP is 1.69. The compound further had a half-maximal inhibitory concentration (IC50) at 48 h in data set [3] of 72.4 µM.

Consider `CC[C@H](C)[C@@H](C(=O)N[C@@H]1c2cc3c(cc2[C@@H](c2cc(OC)c(O)c(OC)c2)[C@H]2C(=O)OC[C@@H]21)OCO3)N1C(=O)C2C3CCC(O3)C2C1=O` (some centres not stated), for which the IC50 in data set [4] was found to be 2.52 µM; in data set [5] it was 3.21 µM; in data set [1] it was 75.7 µM; in data set [2], 10.1 µM; in data set [7], 23.6 µM. In addition, the logP in data set [6] (read-out: logP) turned out to be 1.91. In data set [3], this compound displayed an IC50 at 48 h of 65.2 µM.

As to `COc1cc([C@@H]2c3cc4c(cc3[C@@H](NC(=O)[C@H](Cc3ccccc3)N3C(=O)C5C6CCC(O6)C5C3=O)[C@H]3COC(=O)[C@H]23)OCO4)cc(OC)c1O` (some centres not stated), the IC50 in data set [4] was 16 µM; in data set [5], 5.53 µM; in data set [1], over 100 µM; in data set [2], 14.1 µM; in data set [7], 11.6 µM. Also, the logP in data set [6] (read-out: logP) was determined as 2.27. Besides, in data set [3], the IC50 at 48 h was found to be 29.6 µM.

On to `COc1cc([C@@H]2c3cc4c(cc3[C@@H](NC(=O)CCN3C(=O)C5C6CCC(O6)C5C3=O)[C@H]3COC(=O)[C@H]23)OCO4)cc(OC)c1O` (some centres not stated), for which the IC50 came to 10.8 µM in data set [4]; 8.42 µM in data set [5]; 9.52 µM in data set [1]; 6.21 µM in data set [2]; 17.2 µM in data set [7]. Further, the logP in data set [6] (read-out: logP) came to 0.41. Moreover, the IC50 at 48 h in data set [3] was over 100 µM.

For `COc1cc([C@@H]2c3cc4c(cc3[C@@H](NC(=O)c3ccc(N5C(=O)C6C7CCC(O7)C6C5=O)cc3)[C@H]3COC(=O)[C@H]23)OCO4)cc(OC)c1O` (some centres not stated), the IC50 in data set [4] was 2.61 µM; in data set [5], 0.1 µM; in data set [1], 3.63 µM; in data set [2], 3.42 µM; in data set [7], 3.12 µM. Further, in data set [6] (read-out: logP), the logP is 2.06. In addition, it took 46.5 µM to reach half-maximal inhibition in data set [3] (IC50 at 48 h).

On to `COc1cc([C@@H]2c3cc4c(cc3[C@@H](NC(=O)[C@H](CC(C)C)N3C(=O)C5C6CCC(O6)C5C3=O)[C@H]3COC(=O)[C@H]23)OCO4)cc(OC)c1O` (some centres not stated), for which the IC50 is over 100 µM in data set [4]; 10.5 µM in data set [5]; over 100 µM in data set [1]; 8.11 µM in data set [2]; 21.4 µM in data set [7]. The logP in data set [6] (read-out: logP) was found to be 1.83. In data set [3], this compound registered an IC50 at 48 h of 21.9 µM.

For the compound `COc1cc([C@@H]2c3cc4c(cc3[C@@H](NC(=O)[C@H](C)N3C(=O)C5C6CCC(O6)C5C3=O)[C@H]3COC(=O)[C@H]23)OCO4)cc(OC)c1O` (some centres not stated), the IC50 was 15.1 µM in data set [4]; 13.7 µM in data set [5]; over 100 µM in data set [1]; 44.5 µM in data set [2]; 16.9 µM in data set [7]. Besides, the logP in data set [6] (read-out: logP) was determined as 0.62. Further, the midpoint of inhibition in data set [3], the IC50 at 48 h, lay at 35.6 µM.

Turning to `COc1cc([C@@H]2c3cc4c(cc3[C@@H](NC(=O)[C@H](C(C)C)N3C(=O)C5C6CCC(O6)C5C3=O)[C@H]3COC(=O)[C@H]23)OCO4)cc(OC)c1O` (some centres not stated), the IC50 in data set [4] was 8.3 µM; in data set [5], 1.62 µM; in data set [1], 1.12 µM; in data set [2] it was 6.73 µM; in data set [7] it was 7.81 µM. Moreover, in data set [6] (read-out: logP), the logP turned out to be 1.48. Further, the IC50 at 48 h in data set [3] turned out to be 44.4 µM.

(Values after ChEMBL document CHEMBL3871269, “Conjugates of podophyllotoxin and norcantharidin as dual inhibitors of topoisomeraseⅡ and protein phosphatase 2A” (Eur J Med Chem, 2016).)
